Test results taken from ChEMBL document CHEMBL5038571, “Design and Synthesis of EZH2-Based PROTACs to Degrade the PRC2 Complex for Targeting the Noncatalytic Activity of EZH2” (J Med Chem, 2021).
pIC50: −log10 of the molar value. Calls of active or inactive are those of the source. No cut-off for these calls is given here.

Legend:
WSUDLCL2 = experiment: Effect on Histone H3 methylation in human WSUDLCL2 cells assessed as reduction in H3K9me3 levels at upto 10 uM incubated for 48 hrs by Western blot analysis; assay type: functional, cell-based; details: dose microM <=10, time 48.0 hrs
How it was run: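 Lysates run on SDS-PAGE and transferred to nitrocellulose. Membranes blocked with 5% skim milk for 2 h, primary antibody applied overnight at 4 °C, then secondary antibody and chemiluminescent detection of histone H3 methylation marks.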

[1] = biological target: T1, Histone-lysine N-methyltransferase EZH1 (Homo sapiens, UniProt Q92800); experiment: Inhibition of recombinant full length human N-terminal FLAG-tagged EZH1 in PRC2 complex expressed in baculovirus system using SAM as substrate preincubated for 15 mins followed by substrate addition and measured after 60 mins by AlphaLISA immunodetection assay
T1 sequence (Q92800 whole entry): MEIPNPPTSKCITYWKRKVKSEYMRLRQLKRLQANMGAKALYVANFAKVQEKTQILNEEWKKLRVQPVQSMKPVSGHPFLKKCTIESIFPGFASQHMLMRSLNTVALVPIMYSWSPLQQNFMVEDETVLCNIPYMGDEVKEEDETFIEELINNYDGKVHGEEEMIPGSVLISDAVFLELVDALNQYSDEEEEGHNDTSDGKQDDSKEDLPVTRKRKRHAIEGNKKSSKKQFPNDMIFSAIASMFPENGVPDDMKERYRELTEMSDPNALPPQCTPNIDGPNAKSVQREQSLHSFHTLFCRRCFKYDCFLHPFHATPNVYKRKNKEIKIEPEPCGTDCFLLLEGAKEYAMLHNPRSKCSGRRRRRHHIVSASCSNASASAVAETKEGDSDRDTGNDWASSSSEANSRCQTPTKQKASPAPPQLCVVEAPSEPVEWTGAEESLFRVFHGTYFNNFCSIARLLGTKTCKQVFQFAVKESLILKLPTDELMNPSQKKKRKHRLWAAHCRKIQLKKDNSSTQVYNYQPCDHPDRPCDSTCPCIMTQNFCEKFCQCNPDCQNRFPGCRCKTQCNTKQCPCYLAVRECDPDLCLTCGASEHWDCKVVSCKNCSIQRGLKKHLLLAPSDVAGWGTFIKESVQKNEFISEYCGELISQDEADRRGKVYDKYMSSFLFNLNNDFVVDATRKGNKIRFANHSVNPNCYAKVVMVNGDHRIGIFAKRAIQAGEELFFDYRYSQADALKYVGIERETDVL

MDA-MB-468 = experiment: Downregulation of CEP76 mRNA expression in human MDA-MB-468 cells at 10 uM incubated for 48 hrs by qRT-PCR analysis; assay type: functional, cell-based
How it was run: (§1)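 Cells treated 48 h. Total RNA extracted with Trizol, reverse-transcribed, and SYBR RT-qPCR run: 95 °C 30 s, then 40 cycles of 95 °C 6 s and 60 °C 20 s. mRNA normalized to the DMSO-treated group. Mean SD of three independent experiments, t-test versus DMSO.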

[2] = biological target: T2, Protein cereblon/Histone-lysine N-methyltransferase EZH2 (Homo sapiens) (UniProt Q15910+Q96SW2); experiment: PROTAC activity at CRBN E3 ligase/EZH2 in PRC2 complex in human WSUDLCL2 cells assessed as induction of SUZ12 degradation at 1 uM incubated for 48 hrs by Western blot analysis relative to control; assay type: cell-based
How it was run: (§2)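 WSU-DLCL-2 cells treated 48 h (1 μM for the single-concentration screen), lysed; SDS-PAGE, nitrocellulose transfer, 5% milk block, primary antibody 4 °C overnight, chemiluminescence. Bands quantified by densitometry, normalized to GAPDH, expressed relative to DMSO-treated cells; mean ± SD of three independent experiments, t-test.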

[3] = biological target: T2, Protein cereblon/Histone-lysine N-methyltransferase EZH2 (Homo sapiens); experiment: PROTAC activity at CRBN E3 ligase/EZH2 in PRC2 complex in human WSUDLCL2 cells assessed as induction of EED degradation at 1 uM measured up to 2 hrs by Western blot analysis; assay type: cell-based; details: time hrs <=2
[4] = biological target: T2, Protein cereblon/Histone-lysine N-methyltransferase EZH2 (Homo sapiens); experiment: PROTAC activity at CRBN E3 ligase/EZH2 in PRC2 complex in human WSUDLCL2 cells assessed as induction of SUZ12 degradation by measuring reduction in SUZ12 protein level at 1 uM measured after 48 to 72 hrs by Western blot analysis; assay type: cell-based; details: time 48-72 hrs
A549 = experiment: Downregulation of CEP76 mRNA expression in human A549 cells at 10 uM incubated for 48 hrs by qRT-PCR analysis; assay type: functional, cell-based; how it was run: as §1
[5] = biological target: T2, Protein cereblon/Histone-lysine N-methyltransferase EZH2 (Homo sapiens); experiment: PROTAC activity at CRBN E3 ligase/EZH2 in PRC2 complex in human WSUDLCL2 cells assessed as downregulation of EED expression at 1 uM pretreated with GSK126 for 4 hrs followed by compound addition and measured after 48 hrs by Western blot analysis; assay type: cell-based
How it was run: (§3)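 WSU-DLCL-2 cells pretreated 4 h with the named inhibitor, then compound added and incubated a further 48 h. EZH2, SUZ12, EED and RbAp48 measured by western blot (nitrocellulose transfer, skim-milk block, primary antibody overnight at 4 °C, chemiluminescent detection).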

[6] = biological target: T2, Protein cereblon/Histone-lysine N-methyltransferase EZH2 (Homo sapiens); experiment: PROTAC activity at CRBN E3 ligase/EZH2 in PRC2 complex in human WSUDLCL2 cells assessed as reduction in H3K27me3 level incubated for 48 hrs by Western blot analysis; assay type: cell-based; details: dose 1-10 µM; how it was run: as §2
[7] = biological target: T2, Protein cereblon/Histone-lysine N-methyltransferase EZH2 (Homo sapiens); experiment: PROTAC activity at CRBN E3 ligase/EZH2 in PRC2 complex in human WSUDLCL2 cells assessed as downregulation of RbAp48 expression at 1 uM pretreated with MLN4924 for 4 hrs followed by compound addition and measured after 48 hrs by Western blot analysis; assay type: cell-based; how it was run: as §3
[8] = biological target: T2, Protein cereblon/Histone-lysine N-methyltransferase EZH2 (Homo sapiens); experiment: PROTAC activity at CRBN E3 ligase/EZH2 in PRC2 complex in human LNCaP cells assessed as induction of EED degradation by measuring reduction in EED protein level at 1 uM incubated for 48 hrs by Western blot analysis; assay type: cell-based
How it was run: (§4)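 Cancer cell lines exposed to 1 μM compound for 48 h. Lysates immunoblotted (SDS-PAGE, nitrocellulose, 5% milk block, primary antibody overnight at 4 °C) for EZH2, SUZ12, EED, RbAp48 and H3K27me3. Bands quantified by densitometry and normalized to GAPDH.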

[9] = biological target: T2, Protein cereblon/Histone-lysine N-methyltransferase EZH2 (Homo sapiens); experiment: PROTAC activity at CRBN E3 ligase/EZH2 in PRC2 complex in human WSUDLCL2 cells assessed as downregulation of EED expression at 1 uM pretreated with EED226 for 4 hrs followed by compound addition and measured after 48 hrs by Western blot analysis; assay type: cell-based; how it was run: as §3
[10] = biological target: T2, Protein cereblon/Histone-lysine N-methyltransferase EZH2 (Homo sapiens); experiment: PROTAC activity at CRBN E3 ligase/EZH2 in PRC2 complex in human DU-145 cells assessed as induction of RbAp48 degradation by measuring reduction in RbAp48 protein level at 1 uM incubated for 48 hrs by Western blot analysis; assay type: cell-based; how it was run: as §4
[11] = biological target: T2, Protein cereblon/Histone-lysine N-methyltransferase EZH2 (Homo sapiens); experiment: PROTAC activity at CRBN E3 ligase/EZH2 in PRC2 complex in human WSUDLCL2 cells assessed as reduction in H3K27me3 level at 1 uM incubated for 48 hrs by Western blot analysis relative to control; assay type: cell-based; design: scale not given: the % may be the effect or the level left; how it was run: as §2
[12] = biological target: T2, Protein cereblon/Histone-lysine N-methyltransferase EZH2 (Homo sapiens); experiment: PROTAC activity at CRBN E3 ligase/EZH2 in PRC2 complex in human WSUDLCL2 cells assessed as induction of EZH2 degradation by measuring reduction in EZH2 protein level at 1 uM measured after 48 to 72 hrs by Western blot analysis; assay type: cell-based; details: time 48-72 hrs

T2 sequence (Q15910 whole entry, looked up): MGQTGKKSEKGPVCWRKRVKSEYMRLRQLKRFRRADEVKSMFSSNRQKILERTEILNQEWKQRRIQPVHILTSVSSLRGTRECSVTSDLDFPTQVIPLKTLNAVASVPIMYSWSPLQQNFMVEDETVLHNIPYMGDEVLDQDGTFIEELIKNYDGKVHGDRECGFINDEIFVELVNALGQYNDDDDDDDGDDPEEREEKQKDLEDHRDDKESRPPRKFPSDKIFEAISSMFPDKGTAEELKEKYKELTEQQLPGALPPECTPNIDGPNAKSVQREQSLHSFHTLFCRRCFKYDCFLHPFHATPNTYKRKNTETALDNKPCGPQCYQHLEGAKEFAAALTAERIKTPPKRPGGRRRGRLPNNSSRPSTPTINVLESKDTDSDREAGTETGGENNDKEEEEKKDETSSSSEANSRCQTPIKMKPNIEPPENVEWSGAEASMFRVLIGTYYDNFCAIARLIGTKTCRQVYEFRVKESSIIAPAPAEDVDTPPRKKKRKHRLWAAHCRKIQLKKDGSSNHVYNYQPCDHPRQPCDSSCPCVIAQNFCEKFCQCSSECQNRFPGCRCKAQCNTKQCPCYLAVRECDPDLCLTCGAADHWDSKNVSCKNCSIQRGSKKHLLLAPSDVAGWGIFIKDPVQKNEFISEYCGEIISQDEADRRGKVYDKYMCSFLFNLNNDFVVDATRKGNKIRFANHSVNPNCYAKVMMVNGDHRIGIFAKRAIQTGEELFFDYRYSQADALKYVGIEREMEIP
T2 sequence (Q96SW2 whole entry, looked up): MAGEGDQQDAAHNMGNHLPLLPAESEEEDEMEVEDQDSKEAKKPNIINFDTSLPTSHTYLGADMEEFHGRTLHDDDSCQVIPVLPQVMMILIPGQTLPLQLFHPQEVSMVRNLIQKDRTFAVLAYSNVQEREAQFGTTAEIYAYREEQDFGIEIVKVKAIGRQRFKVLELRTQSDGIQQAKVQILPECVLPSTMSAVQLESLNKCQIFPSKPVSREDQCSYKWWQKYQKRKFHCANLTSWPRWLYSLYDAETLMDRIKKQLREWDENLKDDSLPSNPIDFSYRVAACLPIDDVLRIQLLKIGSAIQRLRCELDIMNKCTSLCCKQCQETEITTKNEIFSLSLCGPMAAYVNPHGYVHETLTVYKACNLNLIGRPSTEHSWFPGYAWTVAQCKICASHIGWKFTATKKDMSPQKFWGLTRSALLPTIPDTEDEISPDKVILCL

pIC50 [1]: 6.75 | Activity [2]: 81% | Activity [3]: inactive | Activity [4]: Active | Activity [5]: inactive | Activity [6]: Dose-Dependent Effect | Activity [7]: inactive | Activity [8]: Active | Activity [9]: Active | Activity [10]: Active | Activity [11]: 83% | Activity [12]: Active
SMILES: CCN(c1cc(-c2ccc(CN3CCN(CCCCCCCOc4cccc5c4C(=O)N(C4CCC(=O)NC4=O)C5=O)CC3)cc2)cc(C(=O)NCc2c(C)cc(C)[nH]c2=O)c1C)C1CCOCC1 (stereo not given)
Activity (WSUDLCL2): inactive | Activity (MDA-MB-468): Active | Activity (A549): Active
